{"data": "Measurements collected from several papers", "KIT T670I/V559D": "Mast/stem cell growth factor receptor Kit (KIT, Homo sapiens, UniProt P10721, T670I/V559D)", "KIT A829P": "Mast/stem cell growth factor receptor Kit (KIT, Homo sapiens, UniProt P10721, A829P)", "KIT D816V": "Mast/stem cell growth factor receptor Kit (KIT, Homo sapiens, UniProt P10721, D816V)", "KIT D816H": "Mast/stem cell growth factor receptor Kit (KIT, Homo sapiens, UniProt P10721, D816H)", "KIT L576P": "Mast/stem cell growth factor receptor Kit (KIT, Homo sapiens, UniProt P10721, L576P)", "KIT V559D/V654A": "Mast/stem cell growth factor receptor Kit (KIT, Homo sapiens, UniProt P10721, V559D/V654A)", "note": "Compare with care: the assays were run in different laboratories."}
{"Compound": "CN1CCN(c2ccc(Nc3nccc(-c4ccccc4)n3)cc2C(F)(F)F)CC1", "target": "KIT T670I/V559D", "read-out": "binding", "tested at": "10 µM", "remaining binding [%]": 0.15}
{"Compound": "Cc1cnn2ncc(-c3ccnc(N(C)C)n3)c2c1", "target": "KIT A829P", "read-out": "binding", "tested at": "1 µM", "remaining binding [%]": 95}
{"Compound": "O=C(Nc1c[nH]nc1C(=O)NC1CCNCC1)c1cc(F)cc(F)c1", "target": "KIT D816V", "read-out": "binding", "technique": "competition with immobilised ligand", "tested at": "1 µM", "remaining binding [%]": 100}
{"Compound": "Nc1ncc2c(n1)-c1c([nH]c3ccc(C#CC4CC4)cc13)CCCC2", "target": "KIT T670I/V559D", "read-out": "binding", "technique": "competition with immobilised ligand", "tested at": "1 µM", "remaining binding [%]": 94}
{"Compound": "O=C(Nc1cnc(Oc2ccc(F)cc2)nc1)N1CCc2ncccc2[C@@H]1c1ccc(F)cc1", "target": "KIT T670I/V559D", "read-out": "cell-free assay", "technique": "competition with immobilised ligand", "tested at": "1 µM", "remaining binding [%]": 84}
{"Compound": "c1cncc(-c2cccc(Nc3nccc(NC4CCCCC4)n3)c2)c1", "target": "KIT D816H", "read-out": "binding", "technique": "competition with immobilised ligand", "tested at": "10 µM", "remaining binding [%]": 13}
{"Compound": "COc1ccc2cc(OCC3(C(=O)O)CN(C(=O)c4ccc(F)cc4)C3)ccc2c1", "target": "KIT L576P", "read-out": "cell-free assay", "technique": "competition with immobilised ligand", "tested at": "1 µM", "remaining binding [%]": 100}
{"Compound": "Cc1cnc(Nc2ccc(C(=O)N3CCC(N4CCCC4)CC3)cc2)nc1-c1cc2ccccc2s1", "target": "Mast/stem cell growth factor receptor Kit (KIT, Homo sapiens, UniProt P10721)", "read-out": "binding", "technique": "competition with immobilised ligand", "tested at": "1 µM", "remaining binding [%]": 4.5}
{"Compound": "Cc1nc(Cc2cccc(C(F)(F)F)c2)sc1-c1ccc(C(N)=O)nc1", "target": "KIT D816V", "read-out": "cell-free assay", "technique": "competition with immobilised ligand", "tested at": "1 µM", "remaining binding [%]": 81}
{"Compound": "CN(C)c1nccc(-c2cnc3ncccn23)n1", "target": "Mast/stem cell growth factor receptor Kit (KIT, Homo sapiens, UniProt P10721, V559D)", "read-out": "binding", "tested at": "1 µM", "remaining binding [%]": 81}
{"Compound": "O=C(c1ccc(Nc2nccc(-c3cc4ccccc4s3)n2)cc1)N1CCC(N2CCCC2)CC1", "target": "KIT D816V", "read-out": "binding", "technique": "competition with immobilised ligand", "tested at": "1 µM", "remaining binding [%]": 15}
{"Compound": "COc1ccc2c(c1)O[C@@H](c1ccc(OC)c(OC)c1)C[C@H]2NC(=O)C1(c2ccc3c(c2)OC(F)(F)O3)CC1", "target": "KIT L576P", "read-out": "cell-free assay", "technique": "competition with immobilised ligand", "tested at": "1 µM", "remaining binding [%]": 92}
{"Compound": "O=C(c1ccc(Nc2ncc(Cl)c(-c3ccc(Cl)s3)n2)cc1)N1CCC(N2CCCC2)CC1", "target": "KIT D816H", "read-out": "binding", "technique": "competition with immobilised ligand", "tested at": "1 µM", "remaining binding [%]": 7.7}
{"Compound": "CN(c1nccc(-c2cnn3ncccc23)n1)C1CC1", "target": "KIT D816V", "read-out": "binding", "tested at": "1 µM", "remaining binding [%]": 85}
{"Compound": "O=c1nc(-c2ccccn2)sc2ccccc12", "target": "KIT A829P", "read-out": "binding", "technique": "competition with immobilised ligand", "tested at": "1 µM", "remaining binding [%]": 100}
{"Compound": "O=C(NCCCN1CCOCC1)c1ccc(Nc2ncc(Cl)c(-c3ccc(Cl)s3)n2)cc1", "target": "KIT V559D/V654A", "read-out": "binding", "technique": "competition with immobilised ligand", "tested at": "1 µM", "remaining binding [%]": 9.9}
{"Compound": "N[C@@H]1CCN(c2nccc(-c3cnn4ncccc34)n2)C1", "target": "KIT T670I/V559D", "read-out": "binding", "tested at": "1 µM", "remaining binding [%]": 100}
{"Compound": "CC(=O)N1CCC(c2ccc(C(=O)NC3=NCCN3)cc2C(F)(F)F)CC1", "target": "KIT D816V", "read-out": "cell-free assay", "technique": "competition with immobilised ligand", "tested at": "1 µM", "remaining binding [%]": 91}
{"Compound": "COc1ccnn2ncc(-c3ccnc(N(C)C)n3)c12", "target": "KIT T670I/V559D", "read-out": "binding", "tested at": "1 µM", "remaining binding [%]": 100}
{"Compound": "C=CC(=O)N1CCC(C(=O)NCC(=O)N2CCN(c3nc(-c4cnc(N)nc4C(F)F)nc(N4CCOCC4)n3)CC2)CC1", "target": "KIT L576P", "read-out": "binding", "technique": "competition with immobilised ligand", "tested at": "1 µM", "remaining binding [%]": 53}
{"Compound": "F[C@@H]1CCN(c2nccc(-c3cnn4ncccc34)n2)C1", "target": "KIT L576P", "read-out": "binding", "tested at": "1 µM", "remaining binding [%]": 92}
{"Compound": "CNC(=O)[C@@H]1CC[C@@H](n2c(-c3ccc4cnccc4c3)nc3ccc(C(=O)NCc4cccc(C(N)=O)c4)cc32)C1", "target": "Mast/stem cell growth factor receptor Kit, autoinhibited (KIT, Homo sapiens, UniProt P10721)", "read-out": "binding", "technique": "competition with immobilised ligand", "tested at": "1 µM", "remaining binding [%]": 100}
{"Compound": "C[C@H]1CCN(c2nccc(-c3cnn4ncccc34)n2)C1", "target": "KIT V559D/V654A", "read-out": "binding", "tested at": "1 µM", "remaining binding [%]": 79}
{"Compound": "CCc1ccccc1C(=O)Nc1n[nH]c2c(C)c(F)c(C3C(C#N)=C(C)N(C)C(C)=C3C#N)cc12", "target": "KIT D816V", "read-out": "cell-free assay", "technique": "competition with immobilised ligand", "tested at": "1 µM", "remaining binding [%]": 55}
